Nine molecules from publication PMC5652008 (EBioMedicine, 2017) can be followed below.

In data set [1] the test system is Aβ production in human stem-cell derived neurons. The experiment in a line: Human neural stem cell-based Aβ40 inhibition assay. Conditions: 48 h incubation. In short, it runs like this:
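Neurons differentiated from SB-AD3 human iPSCs (healthy adult donor fibroblasts) via embryoid bodies and dual SMAD inhibition. Doses 0.128–10,000 nM (three independent differentiations) or 0.001024–80 nM (one differentiation), two technical replicates per dose. Vehicle was histidine/NaCl/1.3 mM hydroxypropyl-β-cyclodextrin for peptides and DMSO for small molecules. Aβ40 read by AlphaLISA at 615 nm, compared with vehicle-treated cells; means ± SEM.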

Data set [2] deals with T1, BACE1 (Homo sapiens, UniProt P56817). The data set is described as follows: Cell-based Aβ lowering IC50 assay. Particulars: for Aβ40 production inhibition in HEK293 APP cells: 16 h / overnight incubation. In short, it runs like this:
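Test compounds, free or Brain Shuttle-coupled, added in serial dilutions to HEK293 cells stably expressing wild-type human APP695, grown in Iscove's medium with 10% FBS to ~80% confluency. Construct dilution buffers served as control. Overnight at 37 °C, 5% CO2. Supernatant Aβ40 read by AlphaLISA: acceptor beads 1 h, then streptavidin donor beads 30 min, both at RT; emission at 615 nm. Compared with vehicle-treated cells; mean ± SEM.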

Data set [3] has as its target T1, BACE1. The experiment in a line: SPR binding assay on immobilized BACE1. Particulars: for kon: BACE1 surface, 18 °C, pH 4.5; for Selectivity for BACE1: ratio KD(BACE2)/KD(BACE1). The essentials: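 SPR at 18 °C in the immobilization buffer. Peptide titrations used 2-fold dilution steps, run either as single-cycle kinetics (5 concentrations) or multi-cycle kinetics (10 concentrations). Two protein surfaces and an activated/deactivated CM5 reference surface were measured in parallel on one sensor.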
On the technique in general: In SPR one partner is held on a chip, and binding of the other changes the refractive index at the surface.

Data set [4] in a line: Thermodynamic. The format is physicochemical. Particulars: phosphate buffer, pH 6.5. In short, it runs like this: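 Equilibrium solubility measured in 0.05 M phosphate buffer, pH 6.5.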
Data set [5] has as its system plasma Aβ. The experiment in a line: Plasma Aβ40 after single i.v. dose in mice. The format is in vivo, C57BL/6 J mice. Conditions: 5 h post dose; for Plasma Aβ40 inhibition: 0.003-3 mg/kg i.v., uncoupled peptides; for Plasma Aβ level reduction: 3 mg/kg i.v., uncoupled peptide. The essentials: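 Nine-week-old female mice received one i.v. injection of test compound at 0.003–3 mg/kg, with the buffer alone as vehicle control; three animals per group. Under anaesthesia, blood was collected into EDTA tubes, spun 8 min at 1600 × g, and plasma diluted 1:10 in 0.2% diethanolamine before solid-phase extraction.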

In data set [6] the target is T2, BACE2 (Homo sapiens, UniProt Q9Y5Z0).
T2 sequence (Q9Y5Z0 20-465): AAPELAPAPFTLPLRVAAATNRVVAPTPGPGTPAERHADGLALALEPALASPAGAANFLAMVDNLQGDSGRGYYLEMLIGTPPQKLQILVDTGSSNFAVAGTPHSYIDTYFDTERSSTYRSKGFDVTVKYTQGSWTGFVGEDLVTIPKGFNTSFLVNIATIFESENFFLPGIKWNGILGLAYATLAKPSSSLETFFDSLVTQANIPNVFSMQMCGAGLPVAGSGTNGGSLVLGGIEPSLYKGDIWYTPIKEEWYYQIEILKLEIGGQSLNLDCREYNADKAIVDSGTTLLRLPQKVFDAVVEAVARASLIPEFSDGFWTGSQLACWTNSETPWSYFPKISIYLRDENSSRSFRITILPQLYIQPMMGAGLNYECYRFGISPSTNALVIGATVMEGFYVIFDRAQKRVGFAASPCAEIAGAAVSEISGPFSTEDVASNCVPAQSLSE
The experiment in a line: SPR binding assay on immobilized BACE2. Particulars: BACE2 surface, 18 °C, pH 4.5. The essentials:
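Binding was run at 18 °C in the same buffer, either single-cycle (5 concentrations) or multi-cycle (10 concentrations), twofold dilutions, against an activated/deactivated reference surface.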

The target of data set [7] is BACE1 ectodomain mutant protein (A14-T454, K307A) (UniProt P56817 14-454, K307A). The data set is described as follows: crystal structure.
BACE1 ectodomain mutant protein (A14-T454, K307A), sequence (P56817 14-454 K307A): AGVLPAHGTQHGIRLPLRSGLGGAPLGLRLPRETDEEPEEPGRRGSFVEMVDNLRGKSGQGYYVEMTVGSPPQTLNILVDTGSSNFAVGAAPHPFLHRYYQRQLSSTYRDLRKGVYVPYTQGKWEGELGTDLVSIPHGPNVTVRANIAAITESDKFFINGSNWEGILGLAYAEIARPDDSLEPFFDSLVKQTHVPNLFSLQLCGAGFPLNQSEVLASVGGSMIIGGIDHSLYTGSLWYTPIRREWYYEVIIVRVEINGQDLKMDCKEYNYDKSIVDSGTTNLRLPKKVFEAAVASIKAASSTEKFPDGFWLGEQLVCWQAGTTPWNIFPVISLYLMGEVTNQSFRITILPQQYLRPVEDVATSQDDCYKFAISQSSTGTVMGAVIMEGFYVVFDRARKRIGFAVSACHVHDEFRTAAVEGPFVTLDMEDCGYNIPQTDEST
Data set [8] concerns the target T3, N-terminal T7-tagged BACE2 (amino acids 20-465) (UniProt Q9Y5Z0 20-465).
T3 sequence: T2 sequence (Q9Y5Z0 20-465)
The data set is described as follows: SPR.

For data set [9], the target named is Beta-secretase 1 (BACE1), C-terminal His-tagged full length. The data set is described as follows: SPR.

Marks after values point to notes of the source that are not given here. Square brackets hold non-standard residues; d marks the D form. Peptide text beside a SMILES is read from it. * marks the point of attachment. Succinyl(4-O-cholesteryl) = CC(C)CCC[C@@H](C)[C@H]1CC[C@H]2[C@@H]3CC=C4C[C@@H](OC(=O)CCC(=O)*)CC[C@]4(C)[C@H]3CC[C@]12C; Sta = CC(C)C[C@H](N)[C@@H](O)CC(=O)O; Palmitoyl = CCCCCCCCCCCCCCCC(=O)*

T1 sequence (P56817 46-501): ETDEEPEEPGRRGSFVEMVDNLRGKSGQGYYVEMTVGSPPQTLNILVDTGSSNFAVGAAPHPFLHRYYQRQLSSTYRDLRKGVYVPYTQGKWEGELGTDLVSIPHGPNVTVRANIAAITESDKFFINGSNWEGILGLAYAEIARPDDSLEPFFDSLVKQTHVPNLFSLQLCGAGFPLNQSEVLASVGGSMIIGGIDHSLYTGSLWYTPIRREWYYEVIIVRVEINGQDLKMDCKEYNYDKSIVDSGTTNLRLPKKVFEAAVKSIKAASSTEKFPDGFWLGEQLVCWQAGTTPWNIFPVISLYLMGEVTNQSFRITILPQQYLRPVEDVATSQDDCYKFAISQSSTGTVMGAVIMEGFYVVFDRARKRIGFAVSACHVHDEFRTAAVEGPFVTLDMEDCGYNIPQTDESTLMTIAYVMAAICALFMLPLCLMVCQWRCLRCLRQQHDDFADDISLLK

Consider `CC[C@H](C)[C@H](NC(=O)[C@H](Cc1ccccc1)NC(=O)[C@H](Cc1ccc(O)cc1)NC(=O)[C@@H]1CCCN1C(=O)[C@H](Cc1ccc(O)cc1)NC(=O)CNC(=O)CNC(=O)CN)C(=O)N1CCC[C@H]1C(=O)N[C@H](CCCCN)C(=O)NCC(=O)N[C@H](CCCCN)C(=O)NCC(=O)N[C@@H](CCC(=O)O)C(=O)N[C@H](C(=O)N[C@@H](CC(N)=O)C(=O)N[C@@H](CC(C)C)[C@@H](O)CC(=O)N[C@H](C(=O)N[C@@H](C)C(=O)N[C@@H](CCC(=O)O)C(=O)N1CCC[C@@H]1C(N)=O)C(C)C)C(C)C` [Pep#16, Gly-Gly-Gly-Tyr-Pro-Tyr-Phe-Ile-Pro-DLys-Gly-DLys-Gly-Glu-Val-Asn-Sta-Val-Ala-Glu-DPro-NH2] (H-GGGYPYFIP[dK]G[dK]GEVN[Sta]VAE[dP]-NH2; N-terminus assumed), for which the “Aβ production inhibition in human stem-cell derived neurons” value (from here on “Aβ production inhibition”) in [1] is recorded as “able to reduce the Aβ production”. Further, the “Aβ40 production inhibition in HEK293 APP cells” value (shortened to “Aβ40 production inhibition”) in data set [2] was “blocked production of Aβ40”.

For the molecule `CC[C@H](C)[C@H](NC(=O)[C@H](Cc1ccccc1)NC(=O)[C@H](Cc1ccc(O)cc1)NC(=O)[C@@H]1CCCN1C(=O)[C@@H](N)Cc1ccc(O)cc1)C(=O)N1CCC[C@H]1C(=O)N[C@H](CCCCN)C(=O)NCC(=O)N[C@H](CCCCN)C(=O)NCC(=O)N[C@@H](CCC(=O)O)C(=O)N[C@H](C(=O)N[C@@H](CC(N)=O)C(=O)N[C@@H](CC(C)C)[C@@H](O)CC(=O)N[C@H](C(=O)N[C@@H](C)C(=O)N[C@@H](CCC(=O)O)C(=O)N1CCC[C@@H]1C(N)=O)C(C)C)C(C)C` [Pep#12, Tyr-Pro-Tyr-Phe-Ile-Pro-DLys-Gly-DLys-Gly-Glu-Val-Asn-Sta-Val-Ala-Glu-DPro-NH2], in [3], the kon is 1.1–1.3·10^5 1/Ms and the “Selectivity for BACE1” value is > 15 ^a.

Usually IC50 stands for the concentration at which inhibition is half-maximal. The low end stands for greater potency, the high end for weaker potency. Usually thermodynamic solubility stands for solubility found after equilibrating the solid with the medium. Turning to `CCCCCCCCCCCCCCCC(=O)NCCCC[C@H](NC(=O)[C@H]1CCCN1C(=O)[C@H](CCC(=O)O)NC(=O)[C@H](C)NC(=O)[C@@H](NC(=O)C[C@H](O)[C@H](CC(C)C)NC(=O)[C@H](CC(N)=O)NC(=O)[C@@H](NC(=O)[C@@H](N)CCC(=O)O)C(C)C)C(C)C)C(N)=O` [Pep#4, Glu-Val-Asn-Sta-Val-Ala-Glu-DPro-Lys(ε-Palmitoyl)-NH2] (H-EVN[Sta]VAE[dP]K(Palmitoyl)-NH2; N-terminus assumed), the IC50 in data set [2] was determined as 0.006 µM. Also, the solubility (thermodynamic) in data set [4] is < 1 µg/mL.

On to `CCCCCCCCCCCCCCCC(=O)NCCCC[C@H](NC(=O)[C@H]1CCCN1C(=O)[C@H](CCC(=O)O)NC(=O)[C@H](C)NC(=O)[C@@H](NC(=O)C[C@H](O)[C@H](CC(C)C)NC(=O)[C@H](CC(N)=O)NC(=O)[C@@H](NC(=O)[C@H](CCC(=O)O)NC(=O)CNC(=O)[C@@H](CCCCN)NC(=O)CNC(=O)[C@H](CC(C)C)NC(=O)[C@@H]1CCCN1C(=O)[C@@H](NC(=O)[C@H](Cc1ccccc1)NC(=O)[C@H](CCCCN)NC(=O)[C@@H]1CCCN1C(=O)[C@H](Cc1ccc(O)cc1)NC(=O)CNC(=O)CNC(=O)CN)[C@@H](C)CC)C(C)C)C(C)C)C(N)=O` [Pep#15, Gly-Gly-Gly-Tyr-Pro-Lys-Phe-Ile-Pro-Leu-Gly-DLys-Gly-Glu-Val-Asn-Sta-Val-Ala-Glu-DPro-Lys(Palmitoyl)-NH2] (H-GGGYPKFIPLG[dK]GEVN[Sta]VAE[dP]K(Palmitoyl)-NH2; N-terminus assumed), for which the “Aβ production inhibition” value in [1] is reported as “able to reduce the Aβ production”. In data set [2], the “Aβ40 production inhibition” value is reported as “blocked production of Aβ40”. Also, in data set [5], the “Plasma Aβ40 inhibition” value is recorded as “Dose-dependent inhibition” and the “Plasma Aβ level reduction” value was 50%.

As to `CC[C@H](C)[C@H](NC(=O)[C@H](Cc1ccccc1)NC(=O)[C@H](Cc1ccc(O)cc1)NC(=O)[C@@H]1CCCN1C(=O)[C@H](Cc1ccc(O)cc1)NC(=O)CNC(=O)CNC(=O)CN)C(=O)N1CCC[C@H]1C(=O)N[C@H](CCCCN)C(=O)NCC(=O)N[C@H](CCCCN)C(=O)NCC(=O)N[C@@H](CCC(=O)O)C(=O)N[C@H](C(=O)N[C@@H](CC(N)=O)C(=O)N[C@@H](CC(C)C)[C@@H](O)CC(=O)N[C@H](C(=O)N[C@@H](C)C(=O)N[C@@H](CCC(=O)O)C(=O)N1CCC[C@@H]1C(=O)N[C@@H](CCCCNC(=O)CCC(=O)O[C@H]1CC[C@@]2(C)C(=CC[C@H]3[C@@H]4CC[C@H]([C@H](C)CCCC(C)C)[C@@]4(C)CC[C@@H]32)C1)C(N)=O)C(C)C)C(C)C` [Pep#14, Gly-Gly-Gly-Tyr-Pro-Tyr-Phe-Ile-Pro-DLys-Gly-DLys-Gly-Glu-Val-Asn-Sta-Val-Ala-Glu-DPro-Lys(Chol'ester’)-NH2] (H-GGGYPYFIP[dK]G[dK]GEVN[Sta]VAE[dP]K(Succinyl(4-O-cholesteryl))-NH2; N-terminus assumed), the “Aβ production inhibition” value in [1] is “able to reduce the Aβ production”. For the same molecule, the “Aβ40 production inhibition” value in [2] is on record as “blocked production of Aβ40”. In data set [5], the “Plasma Aβ40 inhibition” value is on record as “Dose-dependent inhibition” and the “Plasma Aβ level reduction” value amounted to 51%.

In data set [2], `CC(C)CCC[C@@H](C)[C@H]1CC[C@H]2[C@@H]3CC=C4C[C@@H](OC(=O)CCC(=O)NCCCC[C@H](NC(=O)[C@H]5CCCN5C(=O)[C@H](CCC(=O)O)NC(=O)[C@H](C)NC(=O)[C@@H](NC(=O)C[C@H](O)[C@H](CC(C)C)NC(=O)[C@H](CC(N)=O)NC(=O)[C@@H](NC(=O)[C@@H](N)CCC(=O)O)C(C)C)C(C)C)C(N)=O)CC[C@]4(C)[C@H]3CC[C@]12C` [Pep#3, Glu-Val-Asn-Sta-Val-Ala-Glu-DPro-Lys(ε-Chol'ester’)-NH2] (H-EVN[Sta]VAE[dP]K(Succinyl(4-O-cholesteryl))-NH2; N-terminus assumed) yielded an IC50 of 0.0004 µM. For the same molecule, the thermodynamic solubility in data set [4] was > 3000 µg/mL.

In the case of `CC(C)C[C@H](NC(=O)[C@H](CC(N)=O)NC(=O)[C@@H](NC(=O)[C@@H](N)CCC(=O)O)C(C)C)[C@@H](O)CC(=O)N[C@H](C(=O)N[C@@H](C)C(=O)N[C@@H](CCC(=O)O)C(=O)N1CCC[C@@H]1C(N)=O)C(C)C` [Pep#1, Glu-Val-Asn-Sta-Val-Ala-Glu-DPro-NH2] (H-EVN[Sta]VAE[dP]-NH2; N-terminus assumed), in [2], the IC50 was > 40 µM. Besides, the kon in data set [3] is listed as 2.5–4.0·10^3 1/Ms; in data set [6], 2.7–3.1·10^3 1/Ms. In addition, the “Selectivity for BACE1” value in data set [3] was > 280.

As to Ac-ALYPYFLPISAK-NH2 [Pep#6a], the binding result in data set [7] is “binds”.

By Kd is commonly meant a measure of binding affinity in units of concentration. A higher Kd goes with a looser complex. Take Ac-YPYFLPISAK-NH2 [Pep#6]: the Kd was found to be 66 µM in data set [8] and 25 µM in [9].
